Laboratory results from ChEMBL document CHEMBL5705897, “Characterization of WZ4003 and HTH-01-015 as selective inhibitors of the LKB1-tumour-suppressor-activated NUAK kinases” (Biochem J, 2014).
Calls of active or inactive are those of the source. The calls are words filed in the database; no cut-off is given here.

Key:
MEF [1] = experiment: Antiproliferative activity against NUAK1+/+ MEF cells assessed as reduction in cell viability at 10 uM after 5 days by CellTiter 96 non-radioactive cell proliferation assay; type: functional, cell-based; details: Mus musculus, time 5.0 day
In short: (§1)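 Colorimetric CellTiter 96 AQueous proliferation assay in 96-well format; 2000 cells/well seeded for U2OS, 3000 cells/well for MEFs; grown 5 days with or without 10 μM inhibitor; run in triplicate. Inhibitors dissolved in DMSO, final DMSO in medium ≤1%. MEFs cultured in DMEM/10% FBS, glutamine, non-essential amino acids, sodium pyruvate.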

MEF [2] = experiment: Inhibition of NUAK1 in NUAK1+/+ MEF cells assessed as reduction in MYPT1 phosphorylation at Ser445 residues at 10 uM after 16 hrs by immunoblot analysis; type: cell-based; details: Mus musculus
In short: (§2)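 U2OS cells or NUAK1+/+ MEFs treated with or without 10 μM inhibitor for 16 h, then 20 min in EDTA-PBS dissociation buffer with 10 μM inhibitor or DMSO; detached by tapping and 70 g 3 min spin, lysed immediately and immunoblotted for MYPT1 p-Ser445; three separate experiments.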

[3] = molecular target: T1, NUAK family SNF1-like kinase 1 (Homo sapiens) (UniProt O60285); experiment: Inhibition of NUAK1 in human U2OS cells assessed as reduction in MYPT1 phosphorylation at Ser445 residues at 10 uM after 16 hrs by immunoblot analysis; type: cell-based; in short: as §2
T1 sequence (whole entry): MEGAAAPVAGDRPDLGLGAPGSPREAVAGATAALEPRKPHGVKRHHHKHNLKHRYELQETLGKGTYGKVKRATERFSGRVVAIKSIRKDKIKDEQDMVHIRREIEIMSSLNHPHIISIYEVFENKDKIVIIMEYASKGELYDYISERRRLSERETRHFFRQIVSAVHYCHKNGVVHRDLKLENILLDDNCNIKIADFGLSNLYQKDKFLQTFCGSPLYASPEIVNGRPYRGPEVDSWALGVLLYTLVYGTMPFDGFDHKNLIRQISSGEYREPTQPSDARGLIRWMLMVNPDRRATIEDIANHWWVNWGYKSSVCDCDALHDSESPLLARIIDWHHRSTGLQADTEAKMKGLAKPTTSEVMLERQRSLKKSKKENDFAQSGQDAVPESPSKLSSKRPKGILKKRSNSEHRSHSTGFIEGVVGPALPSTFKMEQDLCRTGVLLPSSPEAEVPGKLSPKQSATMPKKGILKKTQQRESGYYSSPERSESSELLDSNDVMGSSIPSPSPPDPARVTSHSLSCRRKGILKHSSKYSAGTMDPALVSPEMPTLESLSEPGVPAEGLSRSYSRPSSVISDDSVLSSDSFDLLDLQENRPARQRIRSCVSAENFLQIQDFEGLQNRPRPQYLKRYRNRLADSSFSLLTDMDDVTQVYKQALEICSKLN

[4] = molecular target: High affinity nerve growth factor receptor (Homo sapiens) (UniProt P04629); experiment: Inhibition of recombinant human N-terminal His6-tagged TrkA (441 to 760 residues) expressed in baculovirus infected Sf21 cells assessed as remaining activity at 1 uM using Poly(Glu,Tyr) as substrate incubated for 30 mins in presence of [gamma-33P]ATP by filter binding method relative to control
In short: (§3)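 Screened at the International Centre for Protein Kinase Profiling against a 140-kinase panel, with inhibitor at 0.1 or 1 μM; activity expressed as percentage of DMSO control reactions, mean of triplicate reactions.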

MEF [5] = experiment: Inhibition of cell migration in NUAK1+/+ MEF cells at 10 uM pre incubated for 1 hr followed by overnight incubation and measured after 15 to 20 hrs by microscopic based wound healing assay; type: functional; details: Mus musculus
In short: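 Wound healing: equal MEF numbers loaded into both chambers of inserts with a 500 μm gap, inhibitor (10 μM) added 1 h before; after overnight at 37 °C, 5% CO2 insert removed and gap closure filmed by time-lapse microscopy every 2 min over 15–20 h; triplicate.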

[6] = molecular target: T1, NUAK family SNF1-like kinase 1 (Homo sapiens); experiment: Inhibition of NUAK1 (unknown origin) expressed in HEK293 cells assessed as reduction in MYPT1 phosphorylation at Ser445 residue at 30 uM incubated for 16 hrs by immunoblot analysis; type: cell-based
In short: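 HEK-293 Flp/In T-Rex cells stably expressing HA–NUAK1 or HA–NUAK1[A195T] (doxycycline 0.1 μg/ml, 16–24 h to induce) treated with inhibitor 16 h, then detached in EDTA-PBS dissociation buffer containing the same inhibitor concentration, tapped and spun 70 g 3 min; lysed, endogenous MYPT1 immunoprecipitated from 0.5 mg lysate and immunoblotted for p-Ser445 and total MYPT1; three separate experiments.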

U2OS [7] = experiment: Antiproliferative activity against human U2OS cells assessed as reduction in cell viability at 10 uM after 5 days by CellTiter 96 non-radioactive cell proliferation assay; type: functional, cell-based; details: time 5.0 day; in short: as §1
U2OS [8] = experiment: Inhibition of cell invasion in human U2OS cells at 10 uM incubated for 16 hrs by matrigel based transwell assay; type: functional
In short: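 Growth-factor-reduced Matrigel Transwell invasion: U2OS cells serum-deprived 2 h, detached, 2.5×10^5 cells in DMEM/1% BSA added to upper chambers in triplicate, DMEM/10% FBS as chemoattractant below; 16 h at 37 °C, 5% CO2 with or without 10 μM inhibitor in both compartments; cells on lower filter face fixed, stained, imaged ×10 and counted; mean ± S.D.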

[9] = molecular target: T1, NUAK family SNF1-like kinase 1 (Homo sapiens); experiment: Inhibition of NUAK1 in HEK293 cells assessed as reduction in MYPT1 phosphorylation at Ser445 residue at 10 uM incubated for 16 hrs by immunoblot analysis; type: cell-based
In short: (§4)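 HEK-293 cells exposed to inhibitor or DMSO for 16 h; medium replaced by EDTA-PBS dissociation buffer with the same inhibitor concentration to induce detachment (gentle tapping, 70 g, 3 min); cells lysed at once; MYPT1 immunoprecipitated from 0.5 mg lysate, blotted for p-Ser445 and total MYPT1; repeated three times.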

[10] = molecular target: T1, NUAK family SNF1-like kinase 1 (Homo sapiens); experiment: Inhibition of NUAK1 in HEK293 cells assessed as reduction in MYPT1 phosphorylation at Ser445 residue at 0.1 to 10 uM incubated for 16 hrs by immunoblot analysis; type: cell-based; details: dose 0.1-10 µM; in short: as §4
[11] = molecular target: MAP/microtubule affinity-regulating kinase 3 (Homo sapiens) (UniProt P27448); experiment: Inhibition of recombinant human N-terminal His6-tagged MARK3 (2 to 729 residues) expressed in baculovirus infected Sf21 cells at 1 uM using CHKtide as substrate incubated for 30 mins in presence of [gamma-33P]ATP by filter binding method; in short: as §3
[12] = molecular target: Tyrosine-protein kinase JAK2 (Homo sapiens) (UniProt O60674); experiment: Inhibition of JAK2 (unknown origin) activity at 1 uM relative to control; in short: as §3
Chain of Tyrosine-protein kinase JAK2 (Homo sapiens) (O60674 whole entry, the tested form may be a part): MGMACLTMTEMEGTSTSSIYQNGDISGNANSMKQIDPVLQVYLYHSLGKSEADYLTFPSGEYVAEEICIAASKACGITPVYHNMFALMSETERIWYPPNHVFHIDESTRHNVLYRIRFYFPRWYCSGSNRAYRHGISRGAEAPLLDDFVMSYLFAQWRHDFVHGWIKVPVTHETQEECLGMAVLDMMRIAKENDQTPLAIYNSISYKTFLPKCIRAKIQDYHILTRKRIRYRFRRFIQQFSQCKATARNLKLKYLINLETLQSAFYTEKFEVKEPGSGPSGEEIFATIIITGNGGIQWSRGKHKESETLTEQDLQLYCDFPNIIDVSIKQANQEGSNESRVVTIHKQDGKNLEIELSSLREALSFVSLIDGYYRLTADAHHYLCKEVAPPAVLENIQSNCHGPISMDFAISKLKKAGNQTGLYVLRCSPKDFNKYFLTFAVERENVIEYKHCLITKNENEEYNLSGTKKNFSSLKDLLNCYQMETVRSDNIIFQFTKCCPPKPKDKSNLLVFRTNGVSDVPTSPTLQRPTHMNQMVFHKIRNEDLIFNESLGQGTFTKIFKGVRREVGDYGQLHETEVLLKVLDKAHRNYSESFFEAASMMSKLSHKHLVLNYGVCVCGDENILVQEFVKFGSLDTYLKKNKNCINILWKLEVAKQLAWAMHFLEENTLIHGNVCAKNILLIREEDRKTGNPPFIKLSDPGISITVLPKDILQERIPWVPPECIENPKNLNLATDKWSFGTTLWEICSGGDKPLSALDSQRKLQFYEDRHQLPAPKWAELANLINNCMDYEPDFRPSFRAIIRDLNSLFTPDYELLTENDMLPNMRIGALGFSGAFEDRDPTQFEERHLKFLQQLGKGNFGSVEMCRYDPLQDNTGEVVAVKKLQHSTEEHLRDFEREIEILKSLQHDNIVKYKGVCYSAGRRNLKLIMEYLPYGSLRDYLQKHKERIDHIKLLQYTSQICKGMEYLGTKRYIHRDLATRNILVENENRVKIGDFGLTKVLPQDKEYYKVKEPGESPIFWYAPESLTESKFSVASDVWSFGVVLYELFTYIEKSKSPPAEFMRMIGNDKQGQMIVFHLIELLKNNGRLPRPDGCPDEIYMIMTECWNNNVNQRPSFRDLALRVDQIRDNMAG

[13] = molecular target: Serine/threonine-protein kinase MARK1 (Homo sapiens) (UniProt Q9P0L2); experiment: Inhibition of recombinant human N-terminal His6-tagged MARK1 (2 to 795 residues) expressed in baculovirus infected Sf21 cells at 1 uM using KKKVSRSGLYRSPSMPENLNRPR as substrate incubated for 30 mins in presence of [gamma-33P]ATP by filter binding method; in short: as §3
Chain of Serine/threonine-protein kinase MARK1 (Homo sapiens) (Q9P0L2 whole entry, looked up, the tested form may be a part): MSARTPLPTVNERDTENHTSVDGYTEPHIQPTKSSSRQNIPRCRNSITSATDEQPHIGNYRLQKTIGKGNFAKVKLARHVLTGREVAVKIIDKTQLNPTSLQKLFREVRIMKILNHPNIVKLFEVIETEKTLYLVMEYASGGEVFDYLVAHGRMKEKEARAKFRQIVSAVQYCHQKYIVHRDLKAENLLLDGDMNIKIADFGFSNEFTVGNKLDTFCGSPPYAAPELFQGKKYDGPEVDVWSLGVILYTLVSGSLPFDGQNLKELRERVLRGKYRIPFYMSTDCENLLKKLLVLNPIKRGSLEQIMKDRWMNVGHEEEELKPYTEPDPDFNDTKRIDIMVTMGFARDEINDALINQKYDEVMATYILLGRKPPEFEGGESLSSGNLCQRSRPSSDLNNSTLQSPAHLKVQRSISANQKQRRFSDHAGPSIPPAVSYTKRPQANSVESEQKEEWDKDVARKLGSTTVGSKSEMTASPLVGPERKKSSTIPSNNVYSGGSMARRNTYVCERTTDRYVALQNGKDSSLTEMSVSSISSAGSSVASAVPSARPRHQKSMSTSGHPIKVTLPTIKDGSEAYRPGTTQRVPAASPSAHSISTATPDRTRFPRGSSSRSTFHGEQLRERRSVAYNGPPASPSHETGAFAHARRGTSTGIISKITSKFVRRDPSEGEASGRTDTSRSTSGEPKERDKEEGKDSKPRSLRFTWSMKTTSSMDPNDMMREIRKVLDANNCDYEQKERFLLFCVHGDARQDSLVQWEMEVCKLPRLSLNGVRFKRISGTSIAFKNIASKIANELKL

[14] = molecular target: Aurora kinase B (Homo sapiens) (UniProt Q96GD4); experiment: Inhibition of recombinant human N-terminal His6-tagged Aurora B (1 to 344 residues) expressed in Escherichia coli at 1 uM using LRRLSLGLRRLSLGLRRLSLGLRRLSLG as substrate incubated for 30 mins in presence of [gamma-33P]ATP by filter binding method; in short: as §3
Chain of Aurora kinase B (Homo sapiens) (Q96GD4 whole entry, the tested form may be a part): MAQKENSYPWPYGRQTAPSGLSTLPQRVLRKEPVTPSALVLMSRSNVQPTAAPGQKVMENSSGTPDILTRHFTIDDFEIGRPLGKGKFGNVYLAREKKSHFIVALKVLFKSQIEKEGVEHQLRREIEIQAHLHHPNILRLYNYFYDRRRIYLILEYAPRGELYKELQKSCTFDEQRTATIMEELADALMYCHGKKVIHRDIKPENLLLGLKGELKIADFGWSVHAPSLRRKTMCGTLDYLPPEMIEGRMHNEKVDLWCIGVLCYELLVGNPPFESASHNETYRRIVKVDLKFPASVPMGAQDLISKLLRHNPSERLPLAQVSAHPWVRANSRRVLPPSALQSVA

[15] = molecular target: Serine/threonine-protein kinase BRSK1 (Homo sapiens) (UniProt Q8TDC3); experiment: Inhibition of recombinant human N-terminal His6-tagged BRSK1 (2 to 778 residues) expressed in baculovirus infected Sf21 cells at 1 uM using KKLNRTLSFAEPG as substrate incubated for 30 mins in presence of [gamma-33P]ATP by filter binding method; in short: as §3
Chain of Serine/threonine-protein kinase BRSK1 (Homo sapiens) (Q8TDC3 whole entry, the tested form may be a part): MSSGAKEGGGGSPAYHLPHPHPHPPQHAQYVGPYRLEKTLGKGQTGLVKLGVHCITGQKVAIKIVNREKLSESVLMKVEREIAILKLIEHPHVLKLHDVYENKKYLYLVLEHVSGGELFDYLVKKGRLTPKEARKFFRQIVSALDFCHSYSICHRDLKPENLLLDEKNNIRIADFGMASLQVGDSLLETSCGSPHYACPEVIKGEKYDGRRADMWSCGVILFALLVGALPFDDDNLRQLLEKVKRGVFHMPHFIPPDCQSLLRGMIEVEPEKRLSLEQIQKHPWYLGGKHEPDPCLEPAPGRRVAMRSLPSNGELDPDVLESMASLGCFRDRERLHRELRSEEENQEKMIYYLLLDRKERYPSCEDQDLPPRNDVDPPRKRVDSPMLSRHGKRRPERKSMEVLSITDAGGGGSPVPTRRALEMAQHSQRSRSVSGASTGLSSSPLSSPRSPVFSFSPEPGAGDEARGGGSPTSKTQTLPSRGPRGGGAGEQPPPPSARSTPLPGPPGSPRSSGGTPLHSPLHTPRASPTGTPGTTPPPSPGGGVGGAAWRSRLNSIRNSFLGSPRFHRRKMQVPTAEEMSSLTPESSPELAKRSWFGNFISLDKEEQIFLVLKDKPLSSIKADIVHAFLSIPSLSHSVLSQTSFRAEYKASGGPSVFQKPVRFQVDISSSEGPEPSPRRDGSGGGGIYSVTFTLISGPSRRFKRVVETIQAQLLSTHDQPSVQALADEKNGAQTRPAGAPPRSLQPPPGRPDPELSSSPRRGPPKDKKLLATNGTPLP

[16] = molecular target: T2, Aurora kinase A (Homo sapiens) (UniProt O14965); experiment: Inhibition of recombinant human N-terminal Hi6-tagged Aurora A (2 to 403 residues) expressed in Escherichia coli 1 uM using LRRLSLGLRRLSLGLRRLSLGLRRLSLG as substrate incubated for 30 mins in presence of [gamma-33P]ATP by filter binding method; in short: as §3
T2 sequence (whole entry): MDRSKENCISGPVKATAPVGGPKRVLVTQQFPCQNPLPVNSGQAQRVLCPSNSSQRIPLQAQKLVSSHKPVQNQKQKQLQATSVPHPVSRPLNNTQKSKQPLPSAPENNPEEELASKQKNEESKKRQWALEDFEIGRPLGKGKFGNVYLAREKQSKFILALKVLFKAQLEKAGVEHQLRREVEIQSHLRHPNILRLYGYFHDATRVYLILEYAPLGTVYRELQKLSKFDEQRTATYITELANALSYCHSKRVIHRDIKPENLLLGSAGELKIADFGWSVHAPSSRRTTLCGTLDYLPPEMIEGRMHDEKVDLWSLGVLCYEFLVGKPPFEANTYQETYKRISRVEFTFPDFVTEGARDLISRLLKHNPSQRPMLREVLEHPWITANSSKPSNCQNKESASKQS

[17] = molecular target: AMPK alpha1/beta2/gamma1 (Homo sapiens) (UniProt O43741+P54619+Q13131); experiment: Inhibition of recombinant N-terminal His6-tagged human AMPKalpha1 (11 to 559 residues)/AMPKbeta2 (1 to 272 residues)/AMPKgamma1 (1 to 331 residues) expressed in baculovirus infected Sf21 cells at 1 uM using SAMS as substrate incubated for 30 mins in presence of [gamma-33P]ATP by filter binding method; in short: as §3
[18] = molecular target: NUAK family SNF1-like kinase 2 (Homo sapiens) (UniProt Q9H093); experiment: Inhibition of GST-tagged NUAK2 (unknown origin) expressed in HEK293 cells using ALNRTSSDSALHRRR as substrate incubated for 30 mins in presence of [gamma-32P]-ATP by Cerenkov counting method; type: cell-based
Chain of NUAK family SNF1-like kinase 2 (Homo sapiens) (Q9H093 whole entry): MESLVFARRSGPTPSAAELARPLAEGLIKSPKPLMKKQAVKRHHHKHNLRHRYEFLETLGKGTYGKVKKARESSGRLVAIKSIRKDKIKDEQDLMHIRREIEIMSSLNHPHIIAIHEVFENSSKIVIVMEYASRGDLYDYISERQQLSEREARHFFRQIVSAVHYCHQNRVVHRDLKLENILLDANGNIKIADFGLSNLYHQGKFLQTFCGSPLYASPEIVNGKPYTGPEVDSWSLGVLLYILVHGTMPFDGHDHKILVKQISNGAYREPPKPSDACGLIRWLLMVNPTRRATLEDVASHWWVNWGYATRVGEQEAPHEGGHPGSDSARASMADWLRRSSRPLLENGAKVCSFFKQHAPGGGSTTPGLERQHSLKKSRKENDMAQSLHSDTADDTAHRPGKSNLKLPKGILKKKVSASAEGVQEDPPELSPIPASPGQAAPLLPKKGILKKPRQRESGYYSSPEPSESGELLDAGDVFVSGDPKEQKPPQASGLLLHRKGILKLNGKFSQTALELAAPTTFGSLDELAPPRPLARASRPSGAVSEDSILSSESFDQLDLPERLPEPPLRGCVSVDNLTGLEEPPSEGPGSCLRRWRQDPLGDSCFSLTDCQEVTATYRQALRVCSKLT
In short: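 GST–NUAK2 purified on glutathione–Sepharose from HEK-293 cells 36–48 h after transient transfection; 100 ng enzyme in 50 mM Tris/HCl pH 7.5, 0.1 mM EGTA, 10 mM magnesium acetate, 200 μM Sakamototide, 0.1 mM [γ-32P]ATP, inhibitor in DMSO; 30 min at 30 °C, stopped with 25 mM EDTA, spotted on P81, Cerenkov counted; triplicate; IC50 by non-linear regression versus DMSO control.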

[19] = molecular target: Tyrosine-protein kinase ABL1 (Homo sapiens) (UniProt P00519); experiment: Inhibition of recombinant human N-terminal GST-tagged ABL (118 to 535 residues) expressed in Escherichia coli co-expressed with His-tagged YopH at 1 uM using EAIYAAPFAKKK as substrate incubated for 30 mins in presence of [gamma-33P]ATP by filter binding method
Chain of Tyrosine-protein kinase ABL1 (Homo sapiens) (P00519 whole entry, the tested form may be a part): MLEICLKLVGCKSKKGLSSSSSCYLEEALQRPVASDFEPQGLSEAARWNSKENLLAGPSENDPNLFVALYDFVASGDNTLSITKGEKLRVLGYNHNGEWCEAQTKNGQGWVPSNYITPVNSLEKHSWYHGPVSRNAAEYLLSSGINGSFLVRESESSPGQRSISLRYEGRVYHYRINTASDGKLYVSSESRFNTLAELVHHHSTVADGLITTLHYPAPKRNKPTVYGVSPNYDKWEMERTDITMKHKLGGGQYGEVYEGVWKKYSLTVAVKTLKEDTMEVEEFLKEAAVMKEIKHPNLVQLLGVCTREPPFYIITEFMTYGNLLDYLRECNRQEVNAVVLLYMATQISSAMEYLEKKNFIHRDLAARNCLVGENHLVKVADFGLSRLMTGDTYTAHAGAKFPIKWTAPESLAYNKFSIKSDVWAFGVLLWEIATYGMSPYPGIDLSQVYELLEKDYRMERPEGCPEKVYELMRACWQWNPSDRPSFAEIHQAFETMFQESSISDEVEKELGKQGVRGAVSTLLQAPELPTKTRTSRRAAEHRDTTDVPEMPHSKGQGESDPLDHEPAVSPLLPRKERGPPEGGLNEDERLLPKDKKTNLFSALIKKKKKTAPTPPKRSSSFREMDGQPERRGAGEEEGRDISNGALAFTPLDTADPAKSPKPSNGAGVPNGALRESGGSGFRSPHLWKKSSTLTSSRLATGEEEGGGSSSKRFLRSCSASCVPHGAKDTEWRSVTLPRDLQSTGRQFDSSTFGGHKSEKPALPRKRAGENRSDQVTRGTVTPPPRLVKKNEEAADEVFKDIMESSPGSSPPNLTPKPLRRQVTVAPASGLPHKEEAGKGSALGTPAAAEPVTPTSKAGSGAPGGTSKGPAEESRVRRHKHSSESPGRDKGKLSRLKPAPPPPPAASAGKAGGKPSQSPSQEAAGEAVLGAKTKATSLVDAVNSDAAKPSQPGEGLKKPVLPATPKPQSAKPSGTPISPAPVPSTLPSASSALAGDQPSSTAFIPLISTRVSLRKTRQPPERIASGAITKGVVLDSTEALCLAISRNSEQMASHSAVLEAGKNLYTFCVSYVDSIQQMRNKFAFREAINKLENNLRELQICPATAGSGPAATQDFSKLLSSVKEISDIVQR
In short: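 Run within a 140-kinase specificity panel at the International Centre for Protein Kinase Profiling. Compounds were dissolved in DMSO and tested in vitro at 0.1 or 1 μM. Activity is expressed as percentage of kinase activity in DMSO control reactions, as the mean ± S.D. of triplicate reactions.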

Row | SMILES | inhibition (MEF [1]) | inhibition (MEF [2]) | inhibition [3] | Activity [4] [%] | inhibition (MEF [5]) | inhibition [6] | inhibition (U2OS [7]) | inhibition (U2OS [8]) | inhibition [9] | inhibition [10] | inhibition [11] | inhibition [12] | inhibition [13] | inhibition [14] | inhibition [15] | inhibition [16] | inhibition [17] | inhibition [18] | inhibition [19]
1 | Cc1nc(Nc2cnn(C3CCNCC3)c2)nc2c1N(C)C(=O)c1cc3ccccc3cc1N2C | Active | Active | Active | 82 | Active | Active | Active | Active | Active |  |  |  |  |  |  |  |  |  | 
2 | CN1C(=O)c2ccccc2N(C)c2nc(Nc3cnn(C4CCNCC4)c3)ncc21 |  |  |  |  |  |  |  |  |  | Active | Active | Active | Active | Active | Active | Active | Active | inactive | Active
3 | CN1C(=O)c2cc3ccccc3cc2N(C)c2nc(Nc3cnn(C4CCNCC4)c3)ncc21 |  |  |  |  |  |  |  |  |  | Active |  | Active |  | Active |  | Active |  | inactive | Active
